# In ChEMBL document CHEMBL2177098, “Synthesis and evaluation of novel ¹⁸F labeled 2-pyridinylbenzoxazole and 2-pyridinylbenzothiazole derivatives as ligands for positron emission tomography (PET) imaging of β-amyloid plaques” (J Med Chem, 2012):
# Assays:
# [1] = test system: Lung; assay: Drug uptake in ICR mouse lung at 370 kBq/100 ul, iv at 30 mins by gamma-counting analysis; format: ADME, organism-based; conditions: in vivo, 0.5 h
# Method in brief: (§1)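 Male ICR mice (5 weeks, about 20 g) got 18F tracer in saline (370 KBq per 100 μL) via tail vein; n = 5 per time point, killed at 2, 10, 30, 60 min. Organs weighed and γ-counted; percent dose per gram wet tissue from comparison with diluted injectate aliquots.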
# [2] = test system: Intestine; assay: Drug uptake in ICR mouse intestine assessed per organ at 370 kBq/100 ul, iv at 10 mins by gamma-counting analysis; format: ADME, organism-based; conditions: in vivo
# Method in brief: (§2)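 Male ICR mice (5 weeks, about 20 g) got 18F tracer in saline (370 KBq per 100 μL) via tail vein; n = 5 per time point, killed at 2, 10, 30, 60 min. Organs removed and γ-counted against diluted injectate; expressed as % injected dose per organ.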
# [3] = test system: Blood; assay: Drug uptake in ICR mouse blood at 370 kBq/100 ul, iv at 30 mins by gamma-counting analysis; format: ADME, organism-based; conditions: in vivo, 0.5 h; method in brief: as §1
# [4] = test system: Intestine; assay: Drug uptake in ICR mouse intestine assessed per organ at 370 kBq/100 ul, iv at 2 mins by gamma-counting analysis; format: ADME, organism-based; conditions: in vivo; method in brief: as §2
# [5] = test system: Heart; assay: Drug uptake in ICR mouse heart at 370 kBq/100 ul, iv at 2 mins by gamma-counting analysis; format: ADME, organism-based; conditions: in vivo; method in brief: as §1
# [6] = n-Octanol-PBS buffer partition coefficient, log D of the compound at 1.5 MBq after 3 mins at pH 7.4; format: physicochemical
# Method in brief: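 The tracer was partitioned between n-octanol and PBS by vortexing for 3 min at room temperature, then centrifuged for 5 min at 3000 rpm. Samples of the octanol (50 μL) and aqueous (500 μL) layers were counted. log D is the log of the octanol/PBS counts-per-gram ratio. The octanol layer was repartitioned until values were consistent. Measured in triplicate and repeated three times.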
# [7] = test system: Brain; assay: Drug uptake in ICR mouse brain at 370 kBq/100 ul, iv at 60 mins by gamma-counting analysis; format: ADME, organism-based; conditions: in vivo, 1 h; method in brief: as §1
# [8] = test system: Bone; assay: Drug uptake in ICR mouse bone at 370 kBq/100 ul, iv at 30 mins by gamma-counting analysis; format: ADME, organism-based, Bone element; conditions: in vivo, 0.5 h; method in brief: as §1
# [9] = test system: Brain; assay: Drug uptake in wild type C57BL6 mouse brain at 370 KBq/100 ul after 1 hr by autoradiographic analysis; format: ADME, tissue-based; conditions: in vitro
# Method in brief: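 Paraffin brain sections from 12-month-old male control C57BL6 mice were deparaffinized through xylene and graded ethanol, then held in PBS (0.2 M, pH 7.4) for 30 min. They were incubated with the ¹⁸F tracer (370 KBq per 100 μL) for 1 h at room temperature. Sections were washed in 40% EtOH, rinsed with water for 1 min, dried, and exposed to a phosphor plate for 2 h. The same sections were then stained with thioflavin S.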
# [10] = test system: Lung; assay: Drug uptake in ICR mouse lung at 370 kBq/100 ul, iv at 60 mins by gamma-counting analysis; format: ADME, organism-based; conditions: in vivo, 1 h; method in brief: as §1
# [11] = test system: Stomach; assay: Drug uptake in ICR mouse stomach assessed per organ at 370 kBq/100 ul, iv at 30 mins by gamma-counting analysis; format: ADME, organism-based; conditions: in vivo, 0.5 h; method in brief: as §2
# [12] = test system: Kidney; assay: Drug uptake in ICR mouse kidney at 370 kBq/100 ul, iv at 10 mins by gamma-counting analysis; format: ADME, organism-based; conditions: in vivo; method in brief: as §1
# [13] = Displacement of [125I]-IMPY from amyloid beta (1 to 42) fibrils after 2 hrs by gamma-counting analysis
# Method in brief: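 Competition binding with aggregated Aβ1-42 fibrils and [125I]IMPY (60000−100000 cpm/100 μL) in 0.05% BSA (1 mL total); inhibitors 10⁻⁴−10^−8.5 M in ethanol. Incubated 37 °C for 2 h, then GF/B vacuum filtration with PBS (0.02 M, pH 7.4) washes and γ counting. Three repeats; IC50 converted to Ki by Cheng−Prusoff.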
# [14] = test system: Brain; assay: Drug uptake in healthy human brain at 370 KBq/100 ul after 1 hr by autoradiographic analysis; format: ADME, tissue-based; conditions: in vitro
# [15] = test system: Heart; assay: Drug uptake in ICR mouse heart at 370 kBq/100 ul, iv at 10 mins by gamma-counting analysis; format: ADME, organism-based; conditions: in vivo; method in brief: as §1
# [16] = test system: Intestine; assay: Drug uptake in ICR mouse intestine assessed per organ at 370 kBq/100 ul, iv at 60 mins by gamma-counting analysis; format: ADME, organism-based; conditions: in vivo, 1 h; method in brief: as §2
# [17] = test system: Stomach; assay: Drug uptake in ICR mouse stomach assessed per organ at 370 kBq/100 ul, iv at 60 mins by gamma-counting analysis; format: ADME, organism-based; conditions: in vivo, 1 h
# Method in brief: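 Normal male ICR mice (5 weeks, about 20 g) received the ¹⁸F tracer in saline (370 KBq per 100 μL) by tail-vein injection. Groups of n = 5 were killed at 2, 10, 30 and 60 min. Organs were removed, weighed and γ-counted against diluted aliquots of the injectate, giving % dose per gram. Stomach and intestine were expressed per organ. The brain ratio is 2 min/60 min uptake. Values are mean ± SD.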
# [18] = test system: Brain; assay: Drug uptake in ICR mouse brain at 370 kBq/100 ul, iv at 30 mins by gamma-counting analysis; format: ADME, organism-based; conditions: in vivo, 0.5 h; method in brief: as §1
# [19] = test system: Spleen; assay: Drug uptake in ICR mouse spleen at 370 kBq/100 ul, iv at 10 mins by gamma-counting analysis; format: ADME, organism-based; conditions: in vivo; method in brief: as §1
# [20] = test system: Brain; assay: Drug uptake in ICR mouse brain at 370 kBq/100 ul, iv at 10 mins by gamma-counting analysis; format: ADME, organism-based; conditions: in vivo; method in brief: as §1
# [21] = test system: Spleen; assay: Drug uptake in ICR mouse spleen at 370 kBq/100 ul, iv at 60 mins by gamma-counting analysis; format: ADME, organism-based; conditions: in vivo, 1 h; method in brief: as §1
# [22] = test system: Liver; assay: Drug uptake in ICR mouse liver at 370 kBq/100 ul, iv at 10 mins by gamma-counting analysis; format: ADME, organism-based; conditions: in vivo; method in brief: as §1
compound,measurement,setting,value
CNc1ccc(-c2nc3cc(OCCOCCOCC[18F])ccc3o2)cn1,Drug uptake,[1],2.81 % ID/g
same,Drug uptake,[2],22.9 %ID
same,Drug uptake,[3],3.16 % ID/g
same,Drug uptake,[4],10.81 %ID
same,Drug uptake,[5],5.5 % ID/g
same,logD at 0.05 h,[6],2.86
same,Drug uptake,[7],1.78 % ID/g
same,Drug uptake,[8],2.46 % ID/g
same,Drug uptake,[9],Not Active
same,Drug uptake,[10],2.34 % ID/g
same,Drug uptake,[11],12.93 %ID
same,Drug uptake,[12],4.79 % ID/g
same,Ki,[13],0.0769 µM
same,Drug uptake,[14],Not Active
same,Drug uptake,[15],3.35 % ID/g
same,Drug uptake,[16],25.16 %ID
same,Drug uptake,[17],12.02 %ID
same,Drug uptake,[18],2.06 % ID/g
same,Drug uptake,[19],2.64 % ID/g
same,Drug uptake,[20],2.05 % ID/g
same,Drug uptake,[21],1.79 % ID/g
same,Drug uptake,[22],9.32 % ID/g
